# Compounds with a hit are over-represented: about 1.8% of the library has one in this group of screens.
# MBD2 DNA inh – blocks human MBD2 binding to methylated DNA. Q9UBB5. TR-FRET, MBD2 binding to methylated oligonucleotide. inhibition, % at 4.4 µM. actives 0.31% (n = 370,000). AID 686964; in the data active = inhibition above about 13%
# UHRF1 MBD2 ctr – UHRF1 methyl-DNA binding inhibition | actives 0.75% (n = 370,000) | UHRF1 binding to methylated oligo, TR-FRET | AID 687016 | inhibition, % at 4.4 µM | Q96T88; in the data active = inhibition above about 21%;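 also: UHRF1 SRA domain binding a hemimethylated CpG hairpin DNA probe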
# TDP2 absorb – TDP2 (human) inhibition, absorbance primary screen | O95551 | recombinant TDP2, T5PNP hydrolysis, p-nitrophenol absorbance 415 nm | inhibition, % at 12.8 µM | actives 0.34% (n = 370,000) | AID 720702;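 active = inhibition above the mean of all tested compounds plus 3 SD, set per campaign, cut at about 25% in these data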
#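 Assay system: Recombinant human TDP2 | Quantity: 120 nM TDP2 per well | Incubation: 2 h at 37 °C | Signal: Epi absorbance | Evaluation: Percent inhibition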
# LEDGF integ inh – blocks HIV-1 LEDGF/p75-dependent DNA integration. TR-FRET IN-LEDGF/p75 DNA integration, Eu/Cy5. actives 0.64% (n = 370,000). inhibition, % at 3.7 µM;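 active = inhibition above the screen-wide mean plus 3 SD, cut at about 13% in these data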;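 also: signal is the Cy5 over europium emission ratio at 671 and 618 nm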
# Casp6 inh – blocks human caspase-6 cleavage activity | inhibition, % at 12.5 µM | AID 686996 | actives 0.53% (n = 350,000) | purified caspase-6, Z-VEID-R110 cleavage fluorescence;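 active = mean inhibition across replicates at least about 35%, with every replicate also reaching that limit, limit read from the data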
# Target sequence (P55212 24-179 limits assumed): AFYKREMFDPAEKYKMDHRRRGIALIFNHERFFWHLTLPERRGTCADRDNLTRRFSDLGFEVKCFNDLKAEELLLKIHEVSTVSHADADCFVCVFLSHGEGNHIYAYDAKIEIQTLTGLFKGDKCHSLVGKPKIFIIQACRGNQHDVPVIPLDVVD
# Target sequence (P55212 194-293 limits assumed): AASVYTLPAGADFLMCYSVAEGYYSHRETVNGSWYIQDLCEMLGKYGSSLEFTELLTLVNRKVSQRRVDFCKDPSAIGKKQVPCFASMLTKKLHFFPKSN
# NSD2 inh – inhibitors of human histone methyltransferase NSD2 | actives 0.54% (n = 310,000) | AID 743445 | NSD2 peptide methylation, AlphaScreen, 120 min | inhibition, % at 12.5 µM | O96028; in the data active = inhibition above about 50%
# Hits are given with their value; . = inactive; / = not tested or not shown.
SMILES,MBD2 DNA inh,UHRF1 MBD2 ctr,TDP2 absorb,LEDGF integ inh,Casp6 inh,NSD2 inh
Cc1ccc(CNC(=O)c2ccc(-n3cccc3)cc2)cc1,.,35,.,.,.,.
Cc1noc(C)c1S(=O)(=O)N(C)C[C@H]1OCCCC[C@H](C)Oc2ccc(NC(=O)C3CCCCC3)cc2C(=O)N([C@@H](C)CO)C[C@H]1C,/,/,/,/,.,/
CCCNC(=O)[C@@H]1[C@@H](CO)[C@@H]2Cn3c(ccc(-c4ccccc4)c3=O)[C@@H]2N1CC1CC1,/,/,/,/,54.4,/
Cc1cc(/C=C2\SC(=S)NC2=O)c(C)n1-c1ccccc1,.,.,.,.,.,.
CN1[C@@H]2c3ccc(-c4ccccc4)c(=O)n3C[C@H]1[C@H](CO)[C@H]2C(=O)Nc1nccs1,/,/,/,/,.,/
Oc1ccc2c(c1)C1CCCC1(N1CCOCC1)O2 (centres undefined),.,.,.,31,/,.
O=c1cc(Nc2cccc(Br)c2)[nH]c(=O)[nH]1,.,.,.,.,.,.
COCC(=O)N(C)C[C@@H]1Oc2cc(C#C[C@@H](C)O)ccc2S(=O)(=O)N([C@H](C)CO)C[C@H]1C,/,/,/,/,.,/
COC(=O)C[C@H]1CC[C@H]2[C@H](COc3ccc(NC(=O)c4cccc(OC)c4)cc3C(=O)N2C)O1,/,/,/,/,.,/
O=C(COC(=O)c1ccc([N+](=O)[O-])s1)c1ccc[nH]1,.,.,35.1,.,99.2,.
O=C(C[C@H]1CC[C@@H]2[C@H](COC[C@H](O)CN2C(=O)c2ccccc2)O1)NC1Cc2ccccc2C1,/,/,/,/,.,/
Cc1ccccc1CN(C)C(=O)COC(=O)CSc1ccc([N+](=O)[O-])cc1,.,.,.,.,71.0,.
CN(CC(=O)Nc1cccc2ccccc12)C(=O)c1ccc(F)cc1F,.,29,.,.,.,.
Cc1cc(C)cc(NC(=S)Nc2cccc3ccccc23)c1,.,66,.,.,.,.
Cc1cccc(Nc2nc(-c3sc(C)nc3C)cs2)c1,.,25,.,.,.,.
COc1cccc(NC(=O)CN(C)C(=O)CSCC(=O)Nc2ccc(C)cc2)c1,.,29,.,.,.,.
CCOC(=O)c1cnc(N)nc1-c1ccccc1,.,.,.,.,.,.
COc1cccc(OC)c1C(=O)N1CC(C)OC(C)C1 (centres undefined),.,.,.,.,/,.
CC(O)(CS(=O)(=O)Cc1ccccc1)C(=O)Nc1cccc(C(F)(F)F)c1 (centres undefined),.,.,.,.,40,.
Nc1ccc(C(=O)N/N=C/c2cn(Cc3ccc(F)cc3)c3ccccc23)cc1,.,.,.,.,73,.
COC1C=CC(CNC(=O)c2cc3c(=O)n4cccc(C)c4nc3n2C)(OC)O1 (centres undefined),.,69,.,.,.,.
COc1ccc(S(=O)(=O)N2CCOC23CCN(S(=O)(=O)c2ccc(C)cc2)CC3)cc1,.,.,.,.,52,.
COc1ccc(C#Cc2cnc3c(c2)C(=O)N([C@H](C)CO)C[C@@H](C)[C@@H](CN(C)C(C)=O)O3)cc1,/,/,/,/,.,/
Cc1ccc(S(=O)(=O)N2CCN(C(=O)CCOc3cc(C)ccc3C)CC2)cc1,.,.,.,.,.,.
CN(C)/C=C1/C=C(C=O)OC1=O,.,.,.,.,45,.
SMILES,MBD2 DNA inh,UHRF1 MBD2 ctr,TDP2 absorb,LEDGF integ inh,Casp6 inh,NSD2 inh
CNC(=O)Cn1ncc2c(C)n(Cc3ccc(C)cc3)c(C)c2c1=O,.,.,.,.,/,.
N#Cc1c(F)cccc1N1CCOCC1,.,52.9,.,.,/,.
CC(NC(=O)c1ccc(CS(=O)(=O)c2cccc(C(F)(F)F)c2)o1)c1ccc2c(c1)OCCO2 (centres undefined),.,42,.,.,/,.
O=C1c2cc([N+](=O)[O-])cc3cc([N+](=O)[O-])cc(c23)C(=O)N1c1ccccn1,.,.,.,.,48,.
CC1CN(C2CCN(S(=O)(=O)c3ccc(F)cc3)CC2)CC(C)O1 (centres undefined),.,21,.,.,/,.
C[C@H](CO)N1C[C@H](C)[C@@H](CN(C)S(=O)(=O)c2ccc(F)cc2)Oc2ccc(NS(C)(=O)=O)cc2CC1=O,/,/,/,/,44,/
COc1ccc(-c2ccc3c(c2)[C@@H]2[C@@H](CCN2S(=O)(=O)c2ccccc2C)[C@H](CO)N3)cc1,/,/,/,/,.,/
